Laboratory results from ChEMBL document CHEMBL4229456, “Salicylic Acid Derivatives Inhibit Oxalate Production in Mouse Hepatocytes with Primary Hyperoxaluria Type 1” (J Med Chem, 2018).

Columns and labels:
[1] = target: T1, 2-Hydroxyacid oxidase 1 (Mus musculus) (UniProt Q9WU19); experiment: Inhibition of mouse recombinant glycolate oxidase expressed in Escherichia coli at 25 uM using glycolate as substrate after 1 min by sulfonated DCIP dye-based assay relative to control
T1 sequence (whole entry): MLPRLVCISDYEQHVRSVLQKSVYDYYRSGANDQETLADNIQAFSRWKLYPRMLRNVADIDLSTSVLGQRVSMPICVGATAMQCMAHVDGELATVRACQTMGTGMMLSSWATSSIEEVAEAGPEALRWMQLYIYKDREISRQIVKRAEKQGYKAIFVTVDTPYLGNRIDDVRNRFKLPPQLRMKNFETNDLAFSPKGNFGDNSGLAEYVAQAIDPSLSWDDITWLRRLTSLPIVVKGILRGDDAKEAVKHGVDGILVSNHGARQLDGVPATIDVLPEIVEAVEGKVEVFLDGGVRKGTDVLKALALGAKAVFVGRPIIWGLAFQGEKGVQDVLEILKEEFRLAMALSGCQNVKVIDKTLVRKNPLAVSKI

2-Hydroxyacid oxidase 1 [2] = target: T2, 2-Hydroxyacid oxidase 1 (Mus musculus, UniProt Q9WU19); experiment: Inhibition of mouse recombinant glycolate oxidase expressed in Escherichia coli using glycolate as substrate by sulfonated DCIP dye-based assay
T2 sequence (Q9WU19 whole entry): T1 sequence (whole entry)
Method in brief: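 Purified recombinant mGO (10 µL at 0.1 µg/µL) with saturating glycolate (22.2 mM) in 50 mM potassium phosphate pH 7. Compound at 0.2 µM–0.2 mM; H2O2 detected by HRP-coupled sulfonated DCIP/4-aminoantipyrine dye at 515 nm. IC50 from nonlinear dose-response fitting.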

[3] = target: T1, 2-Hydroxyacid oxidase 1 (Mus musculus); experiment: Inhibition of glycolate oxidase in C57BL/6 Agxt1-/- mouse hepatocytes using glycolate as substrate assessed as relative oxalate level at 10 uM after 24 hrs; assay type: cell-based
Method in brief: (§1)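 Primary Agxt1-/- mouse hepatocytes in 6-well plates, serum-free Williams E with 5 mM glycolate, treated with 10 µM compound. Excreted oxalate measured 24 h later by oxalate oxidase–HRP colorimetric kit (595 nm) and expressed relative to untreated control. Mean ± SD, n = 3, one-way ANOVA.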

Mus musculus = experiment: Reduction in urine oxalate levels in Agxt1-/- mouse model at 110 mg/kg administered via oral gavage measured after 24 hrs post treatment for 11 days relative to control; assay type: functional; design: scale not given: the % may be the effect or the level left
2-Hydroxyacid oxidase 1 [4] = target: T2, 2-Hydroxyacid oxidase 1; experiment: Inhibition of glycolate oxidase in mouse Agxt1-/- hepatocytes using glycolate as substrate assessed as reduction in oxalate production after 72 hrs by sulfonated-DCIP dye-based assay; assay type: cell-based
2-Hydroxyacid oxidase 1 [5] = target: T2, 2-Hydroxyacid oxidase 1; experiment: Inhibition of glycolate oxidase in mouse Agxt1-/- hepatocytes using glycolate as substrate assessed as reduction in oxalate production after 48 hrs by sulfonated-DCIP dye-based assay; assay type: cell-based
2-Hydroxyacid oxidase 1 [6] = target: T2, 2-Hydroxyacid oxidase 1; experiment: Inhibition of glycolate oxidase in mouse Agxt1-/- hepatocytes using glycolate as substrate assessed as reduction in oxalate production after 24 hrs by sulfonated-DCIP dye-based assay; assay type: cell-based
2-Hydroxyacid oxidase 1 [7] = target: T2, 2-Hydroxyacid oxidase 1; experiment: Inhibition of mouse N-terminal His-tagged glycolate oxidase expressed in BL21(DE3) Escherichia coli using glycolate as substrate by Cornish-Bowden plot analysis
Method in brief: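 Recombinant mouse GO came from E. coli carrying a pET15b Hao1 vector and was purified by affinity chromatography. Glycolate oxidation was run in 50 mM potassium phosphate pH 7. H2O2 was coupled through HRP with sulfonated DCIP/4-aminoantipyrine and read at 515 nm. Inhibitor and substrate concentrations were varied at constant enzyme, and Ki was taken from the line intersection in Cornish-Bowden and Dixon plots.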

[8] = target: T1, 2-Hydroxyacid oxidase 1 (Mus musculus); experiment: Inhibition of glycolate oxidase in C57BL/6 Agxt1-/- mouse hepatocytes using glycolate as substrate assessed as relative oxalate level at 12.5 uM after 24 hrs; assay type: cell-based
Method in brief: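 Primary hepatocytes were isolated from male C57BL/6 Agxt1-/- mouse liver by in situ collagenase perfusion. They were plated at 3.0x10^5 cells/well in supplemented Williams E with 5% FBS, then switched after 5 h to serum-free medium and treated in the presence of 5 mM glycolate. Medium was collected at 24 h, or 48 and 72 h for dose-response. Oxalate was read by oxalate oxidase/HRP (MBTH/DMAB) at 595 nm relative to control.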

[9] = target: T1, 2-Hydroxyacid oxidase 1 (Mus musculus); experiment: Inhibition of glycolate oxidase in C57BL/6 Agxt1-/- mouse hepatocytes using glycolate as substrate assessed as reduction in oxalate production at 10 uM after 24 hrs; assay type: cell-based; method in brief: as §1

O=C(O)c1cc(-c2ccccc2COc2cc(F)cc(F)c2)ccc1O showed an inhibition [1] of 84.5%, an IC50 (2-Hydroxyacid oxidase 1 [2]) of 5.8 µM and a fold change (FC) [3] of 0.92.
O=C(O)c1ccc(-c2ccc(O)cc2)cc1O gave an inhibition [1] of 61.3%, an IC50 (2-Hydroxyacid oxidase 1 [2]) of 13.5 µM and a fold change (FC) [3] of 0.82.
For O=C(O)c1nnsc1Sc1ccc(Cl)cc1, the Activity (Mus musculus) was 30 - 50%, the EC50 (2-Hydroxyacid oxidase 1 [4]) was 34 µM and the EC50 (2-Hydroxyacid oxidase 1 [5]) was 33 µM. For the same compound, the EC50 (2-Hydroxyacid oxidase 1 [6]) was 25.3 µM, the IC50 (2-Hydroxyacid oxidase 1 [7]) was 43.5 µM and the Ki (2-Hydroxyacid oxidase 1 [7]) was 20.3 µM. It also gave an inhibition [1] of 34.8%, an IC50 (2-Hydroxyacid oxidase 1 [2]) of 43.5 µM and a fold change (FC) [8] of 0.63.
Compound O=Cc1ccc(-c2cccc(C(=O)O)c2)o1 has an inhibition [1] of 22.7% and a fold change (FC) [3] of 0.86.
With CC(=O)c1ccc(-c2ccc(C(=O)O)c(O)c2)s1 the inhibition [1] was 28.1% and the fold change (FC) [3] was 0.89.
In the case of O=Cc1ccc(-c2ccc(O)c(C(=O)O)c2)s1, the inhibition [1] is reported as 52.1%, the IC50 (2-Hydroxyacid oxidase 1 [2]) is reported as 9.4 µM and the fold change (FC) [3] is reported as 0.93.
O=C(O)c1ccc(Cl)cc1O showed an inhibition [1] of 20.8%.
COc1cc(-c2ccc(C=O)o2)ccc1C(=O)O gave an inhibition [1] of 0% and a fold change (FC) [3] of 0.82.
Nc1ccc(C(=O)O)c(O)c1 gave an inhibition [1] of 14.9%.
COC(=O)c1ccc(-c2ccc(C=O)o2)cc1OC gave an inhibition [1] of 17.5% and a fold change (FC) [3] of 0.9.
With O=C(O)c1ccc(-c2ccoc2)cc1O the inhibition [1] was 22.8% and the fold change (FC) [3] was 1.02.
In the case of O=C(O)c1cc2ccccc2c(/N=N/c2c(O)cc(S(=O)(=O)O)c3ccccc23)c1O, the inhibition [1] is reported as 75.1% and the fold change (FC) [3] is reported as 1.11.
O=C(O)c1ccc(-c2ccncc2)cc1O showed an inhibition [1] of 22.7% and a fold change (FC) [3] of 0.88.
Compound Cc1ccc(/N=N/c2cc(C(=O)O)cc3ccccc23)c(S(=O)(=O)O)c1 has an inhibition [1] of 1.5%.
For COc1ccc(COc2ccc(-c3ccc(O)c(C(=O)O)c3)cc2)cc1, the inhibition [1] was 83.8%, the IC50 (2-Hydroxyacid oxidase 1 [2]) was 9.5 µM and the fold change (FC) [3] was 1.07.
With O=C(O)c1cc(-c2ccsc2)ccc1O the inhibition [1] was 25.2% and the fold change (FC) [3] was 0.94.
In the case of O=Cc1ccc(-c2ccc(C(=O)O)c(O)c2)s1, the inhibition [1] is reported as 28.7% and the fold change (FC) [3] is reported as 1.
O=C(O)c1ccc(-c2ccc(OCc3ccccc3)cc2)cc1O gave an inhibition [1] of 83.4%, an IC50 (2-Hydroxyacid oxidase 1 [2]) of 10.4 µM and a fold change (FC) [3] of 1.11.
Work on O=C(O)c1cc([N+](=O)[O-])c(-c2ccco2)cc1O yielded an inhibition [1] of 5.9% and a fold change (FC) [3] of 0.86.
O=C(O)c1cc2cc(Br)ccc2cc1O showed an inhibition [1] of 42.3%, an IC50 (2-Hydroxyacid oxidase 1 [2]) of 39.9 µM and a fold change (FC) [3] of 0.99.
With O=C(O)c1ccc(-c2ccccc2COc2cc(F)cc(F)c2)cc1O the inhibition [1] was 77.7%, the IC50 (2-Hydroxyacid oxidase 1 [2]) was 8.3 µM and the fold change (FC) [3] was 0.72.
Work on O=C(O)c1ccc(-c2ccsc2)cc1O yielded an inhibition [1] of 41.4%, an IC50 (2-Hydroxyacid oxidase 1 [2]) of 21.6 µM and a fold change (FC) [3] of 0.99.
Compound CC(=O)c1ccc(O)c(C(=O)O)c1 has an inhibition [1] of 22.1%.
Compound O=Cc1ccc(-c2ccc(O)cc2)o1 has an inhibition [1] of 24.2% and a fold change (FC) [3] of 0.32.
Compound O=C(O)c1cc(Oc2ccc([N+](=O)[O-])cc2)c2ccccc2c1O has an inhibition [1] of 96.3%, an IC50 (2-Hydroxyacid oxidase 1 [2]) of 2.9 µM and a fold change (FC) [3] of 0.77.
O=C(O)c1cc(-c2cccs2)ccc1O showed an inhibition [1] of 30%, an IC50 (2-Hydroxyacid oxidase 1 [2]) of 39.5 µM and a fold change (FC) [3] of 0.82.
O=C(O)c1ccc(-c2ccccc2COc2cccc(C(F)(F)F)c2)cc1O was tested, and the inhibition [1] was 98.6%, the IC50 (2-Hydroxyacid oxidase 1 [2]) was 4.4 µM and the fold change (FC) [3] was 0.62. The inhibition [9] was 30%.
For Cn1nccc1-c1ccc(C(=O)O)c(O)c1, the inhibition [1] was 16.2% and the fold change (FC) [3] was 0.93.
In the case of N[C@@H](CCC(=O)Nc1ccc(O)c(C(=O)O)c1)C(=O)O, the inhibition [1] is reported as 7.8%.
O=C(O)c1cc(-c2ccc(OCc3ccccc3)cc2)ccc1O was tested, and the inhibition [1] was 70.9%, the IC50 (2-Hydroxyacid oxidase 1 [2]) was 14.8 µM and the fold change (FC) [3] was 0.8.
Work on O=C(O)c1cc(-c2ccccc2COc2cccc(C(F)(F)F)c2)ccc1O yielded an inhibition [1] of 96.2%, an IC50 (2-Hydroxyacid oxidase 1 [2]) of 3.5 µM and a fold change (FC) [3] of 0.68. For the same compound, the inhibition [9] was 30%.
With O=C(O)c1cnc2cc(Cl)ccc2c1O the inhibition [1] was 24.8%.
For O=C(O)c1ccc(-c2ccc(C(=O)O)c(O)c2)o1, the inhibition [1] was 0%.
Work on O=C(O)c1cc(-c2ccoc2)ccc1O yielded an inhibition [1] of 26.6% and a fold change (FC) [3] of 0.89.
For O=C(O)c1ccc(-c2ccc(O)c(C(=O)O)c2)o1, the inhibition [1] was 0%, the fold change (FC) [3] was 0.68 and the inhibition [9] was 30%.
Compound O=C(O)c1ccc(-c2cccs2)cc1O has an inhibition [1] of 35.4%, an IC50 (2-Hydroxyacid oxidase 1 [2]) of 32.5 µM and a fold change (FC) [3] of 0.74.
O=C(O)c1cccc(F)c1O was tested, and the inhibition [1] was 13.5%.
Work on O=C(O)c1ccc(-c2ccc(CO)o2)cc1O yielded an inhibition [1] of 85.7%, an IC50 (2-Hydroxyacid oxidase 1 [2]) of 7.9 µM and a fold change (FC) [3] of 0.88.
Nc1ccc(O)c(C(=O)O)c1 [MESALAMINE] gave an inhibition [1] of 71.9%, an IC50 (2-Hydroxyacid oxidase 1 [2]) of 7.8 µM and a fold change (FC) [3] of 0.88.
In the case of O=C(O)c1ccc(-c2ccc([N+](=O)[O-])cc2)cc1O, the inhibition [1] is reported as 41.9%, the IC50 (2-Hydroxyacid oxidase 1 [2]) is reported as 19.7 µM and the fold change (FC) [3] is reported as 0.91.
O=C(O)c1cc(Sc2nnnn2-c2ccccc2)c2ccccc2c1O gave an inhibition [1] of 75.3%, an IC50 (2-Hydroxyacid oxidase 1 [2]) of 11.1 µM and a fold change (FC) [3] of 0.99.
O=Cc1ccc(-c2ccc(C(=O)O)c(CO)c2)o1 was tested, and the inhibition [1] was 0% and the fold change (FC) [3] was 0.98.
Cc1ccc(-c2ccc(C(=O)O)c(O)c2)s1 was tested, and the inhibition [1] was 28.7% and the fold change (FC) [3] was 0.95.
For O=C(O)c1ccc(-c2ccco2)cc1O, the inhibition [1] was 35.8%, the IC50 (2-Hydroxyacid oxidase 1 [2]) was 39.3 µM and the fold change (FC) [3] was 0.87.
For O=Cc1ccc(-c2ccc3cc(O)c(C(=O)O)cc3c2)o1, the inhibition [1] was 26.2%.
Work on O=Cc1ccc(-c2ccc(C(=O)O)c(O)c2)o1 yielded an inhibition [1] of 82.8%, an IC50 (2-Hydroxyacid oxidase 1 [2]) of 34.5 µM and a fold change (FC) [3] of 0.88.
Work on O=C(O)c1ccccc1O yielded an inhibition [1] of 18.5%.
Compound COc1cccc(-c2ccc(C(=O)O)c(O)c2)c1 has an inhibition [1] of 50.9%, an IC50 (2-Hydroxyacid oxidase 1 [2]) of 19.5 µM and a fold change (FC) [3] of 0.83.
O=C(O)c1cc2ccccc2c(/N=N/c2cc(C(F)(F)F)ccc2Cl)c1O showed an inhibition [1] of 47.4% and a fold change (FC) [3] of 0.91.
Compound O=C(O)c1cc(-c2ccc(CO)o2)ccc1O has an inhibition [1] of 98%, an IC50 (2-Hydroxyacid oxidase 1 [2]) of 4.6 µM and a fold change (FC) [3] of 0.88.
For COc1ccc(COc2ccc(-c3ccc(C(=O)O)c(O)c3)cc2)cc1, the inhibition [1] was 65%, the IC50 (2-Hydroxyacid oxidase 1 [2]) was 13.8 µM and the fold change (FC) [3] was 0.9.
